Compound activity deposited in PubChem BioAssay by several laboratories.
FLuc act counter – affects firefly luciferase, flagging false hits in luciferase stimulation screens; P08659; activation factor at 10 µM; 200,000 tested, under 10 active; ATPlite luciferase biochemical, luminescence, 10 min; 0 = ATP-free wells, 1 = DMSO control;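 active = luciferase activation factor, scaled between plate controls, of at least 2 with compound at 10 µM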
Target sequence (P08659 whole entry, looked up): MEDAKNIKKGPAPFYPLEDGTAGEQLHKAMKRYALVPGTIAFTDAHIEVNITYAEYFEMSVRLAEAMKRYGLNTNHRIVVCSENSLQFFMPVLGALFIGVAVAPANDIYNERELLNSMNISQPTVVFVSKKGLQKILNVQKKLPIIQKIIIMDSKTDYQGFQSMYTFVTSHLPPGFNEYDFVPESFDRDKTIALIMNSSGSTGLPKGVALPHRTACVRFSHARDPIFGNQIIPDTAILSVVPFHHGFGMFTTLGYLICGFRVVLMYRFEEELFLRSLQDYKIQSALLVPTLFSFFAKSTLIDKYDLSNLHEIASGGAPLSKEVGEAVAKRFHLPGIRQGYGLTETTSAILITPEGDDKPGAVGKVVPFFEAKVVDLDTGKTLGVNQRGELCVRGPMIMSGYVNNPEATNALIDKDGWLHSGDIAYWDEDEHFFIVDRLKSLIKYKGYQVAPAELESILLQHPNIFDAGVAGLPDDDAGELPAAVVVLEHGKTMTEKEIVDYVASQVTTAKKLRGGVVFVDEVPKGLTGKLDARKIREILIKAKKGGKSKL
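System: luciferase plus luciferin reagent, cell-free; medium: PBS as buffer for the ATP substrate; dosing: test compounds dosed from 2 mM stocks in 100% DMSO; timing: 10 min post-reagent at room temperature; measured by: luminescence measurement of luciferase light output; evaluation: luciferase activation, seen as luminescence increase over controls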
Redox H2O2 prof – compounds producing H2O2 with reducing agent – biochemical, NIH compound library profiling, artefact control for MLSCN library redox annotation, primary screen; hit rate 0.03% among 200,000; AID 878; activation, % at 10 µM; DTT-dependent redox cycling H2O2, phenol red/HRP absorbance; 100% = 100 µM peroxide control, 0% = buffer;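 active = activation of at least 50% relative to the plate's high and low controls in the primary single-dose screen; inactive = activation below 50%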;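 also: compound incubated with DTT at 0.8 mM final as the reducing agent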
FLuc inh counter – counter-screen for luciferase assay inhibitors: firefly luciferase inhibition; inhibition, % at 10 µM; AID 1006; ATPLite firefly luciferase biochemical luminescence, 10 min; P08659; hit rate 1.5% among 200,000;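 active = inhibition above about 50% when tested at 10 µM, limit read from the data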
Measles CPE – protection of cells from measles virus. Measles virus-infected cells, CPE protection, absorbance. protection (pct of control), % at 4 µM. hit rate 1.5% among 140,000. AID 841; in the data active = protection mostly above about 24%, no sharp cut-off; inactive = mostly below about 26%
ABCB1 inh – blocks JC-1 efflux by human ABCB1 transporter | inhibition, % at 6.6 µM | hit rate 0.067% among 190,000 | CCRF-Adr cells, flow cytometry | P08183; in the data active = inhibition above about 40%;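 also: higher value means more JC-1 retained so stronger ABCB1 efflux block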
ABCG2 inh – human ABCG2 inhibition, ABCB1 as counter-screen; inhibition, % at 6.6 µM; Q9UNQ0; IgMXP3 cells, JC-1 efflux, flow cytometry; hit rate 0.1% among 190,000;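 active = inhibition above 80%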
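material = IgMXP3 (ABCG2) plus far-red-tagged CCRF-Adr (ABCB1) cells | amount = 3 million cells/mL, equal mix of both lines | also added = JC-1 transporter substrate | dosing = one concentration, 6.6 µM final | schedule = 10 min at 25 °C | measured by = flow cytometric JC-1 green MFI at 530 nm | read-out basis = percent efflux inhibition, scaled nicardipine 100% to DMSO 0%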
Large screens that a line does not name were inactive. Rows were chosen to be rich in hits. Some 2.7% of all compounds tested hit in one or more screens of this group.

CCn1cnc2sc(C(=O)N(Cc3ccc(N(C)C)cc3)Cc3ccco3)c(C)c2c1=O	Measles CPE 55
COc1ccc2c(c1)O[C@H](c1ccc3c(c1)OCO3)[C@@H](O)C2=O	Measles CPE 27
CC(C)c1ccc(-n2cnn(-c3ncccc3[N+](=O)[O-])c2=O)cc1	FLuc inh counter 53.7 (no result: Measles CPE)
Cc1cc(N2CCOCC2)n2ncc(-c3ccccc3)c2n1	FLuc inh counter 84
O=C(N/N=C/c1cccs1)c1ccc2c(c1)OCO2	FLuc inh counter 88
Cc1cc(CNC(=O)CCc2nnc(CCCc3ccccc3)o2)nn1C	none (no result: Measles CPE)
Cc1ccc(S(=O)(=O)Nc2ccc(O)c(Sc3ncn[nH]3)c2)cc1	none (no result: Measles CPE)
Cc1ccc(-n2nc3ccc(NC(=O)C(C)C)cc3n2)cc1	none (no result: Measles CPE)
Fc1ccc(OCc2nc3ccccc3s2)cc1	FLuc inh counter 64.0 (no result: Measles CPE)
Clc1ccc(N/N=C/c2cccnc2)cc1	none
CCOc1ccccc1NC(=O)c1cc(-c2ccncc2)nc2c(Cl)cccc12	none (no result: Measles CPE)
O=C(Nc1nc(-c2ccncc2)cs1)c1ccco1	none (no result: Measles CPE)
COc1ccc(C(=O)Nc2cccc(OC)c2)cc1	FLuc inh counter 67
Cc1cccc(C)c1NC(=S)Nc1c(C)n(C)n(-c2ccccc2)c1=O	none
O=c1oc2ccccc2cc1-c1nc(-c2ccccc2)no1	FLuc inh counter 75 (no result: Measles CPE)
O=C(CN1C(=O)COc2ccccc21)NCCCN1CCc2ccccc2C1	Measles CPE 27
COc1ccc(C/C(C)=N/NC(=S)Nc2ccc(C)c(C)c2)cc1	Measles CPE 19.7
O=C(c1ccco1)N1CCN(Cc2nc(-c3cccs3)no2)CC1	none (no result: Measles CPE)
Clc1ccc(-c2cc(COc3ccccc3)on2)cc1	none (no result: Measles CPE)
COc1ccccc1NC(=O)c1ccc(NC(=O)COC(=O)C2CCCCC2)cc1	Measles CPE 49
O=C(NC1=NCCS1)C1COc2ccccc2O1 (configuration not stated)	FLuc inh counter 76.5
O=C1N=C(N2CCOCC2)S/C1=C/c1ccc(-c2ccccc2Cl)o1	none
CCCCN1C=CC(=C2C(=O)c3ccccc3C2=O)C=C1	FLuc inh counter 98 (no result: Measles CPE)
O=c1cc(O)c2c(=O)n(-c3ccccc3)c3c(c2o1)CCCCCC3	Measles CPE 35.8
O=C(NCCc1ccccn1)c1ccc(OC(F)F)cc1	FLuc inh counter 65 (no result: Measles CPE)
Cc1ccccc1OCCOc1cccc(/C=N/NC(=O)Cc2nnc(N)s2)c1	none
Cc1cc(C)n(-c2cc(N3CCN(C(=O)c4cccc(F)c4)CC3)ccc2[N+](=O)[O-])n1	none
NC(=O)C1c2ccccc2CSc2ccccc21 (configuration not stated)	none
COc1cc(/C=N/OCC(=O)Nc2ccc(OC(F)F)cc2)ccc1OCc1ccccc1	none
O=C(/C=C/c1ccccc1Cl)NCc1cccs1	none
COc1ccc(Cl)cc1CSc1n[nH]c(C)n1	Measles CPE 27.0
c1ccc(OCc2nc3ccccc3s2)cc1	none
Cc1ccnc(NC(=O)c2cc3ccccc3oc2=O)c1	FLuc inh counter 54 (no result: Measles CPE)
N/C(=N\OC(=O)c1ccc2ccccc2c1)c1ccccn1	FLuc inh counter 90.0 (no result: Measles CPE)
O=C(Nc1ccncc1)C1COc2ccccc2O1 (configuration not stated)	none
CC(=NC1CCCCC1)C1=C(O)c2ccccc2C1=O	FLuc inh counter 58 (no result: Measles CPE, ABCB1 inh, ABCG2 inh)
CSc1nnc2c3ccccc3n(CCc3ccccc3)c2n1	Measles CPE 54.9
Cc1[nH]n(C(N)=S)c(=O)c1N=Nc1ccc2ccccc2c1	FLuc inh counter 63 (no result: Measles CPE)
CCOC(=O)c1cn(CC2CC2)c2cc(F)c(F)cc2c1=O	none (no result: Measles CPE)
O=C1COc2ccc(C(=O)/C=C/c3ccccc3)cc2N1	none
Cn1c(/N=C/c2ccc3c(c2)OCO3)nc2ccccc21	FLuc inh counter 90.9
COc1cccc(NC(=S)NC2CC3CCCC(C2)N3CC(C)C)c1 (configuration not stated)	none (no result: Measles CPE)
O=C(O)c1cnn(-c2ccccc2)c1C(F)(F)F	none (no result: Measles CPE)
COc1cccc(-c2nc(CS(=O)(=O)CC(=O)N3CCc4ccccc43)c(C)o2)c1	none
CCCc1nnc(SCC(=O)N2CCCCC2)n1CCCOC	none
O=C(c1ccc([N+](=O)[O-])cc1[N+](=O)[O-])n1cnc2ccccc21	none (no result: Measles CPE)
CCOC(=O)Cc1ccc2sc(-c3ccccc3)nc2c1	FLuc inh counter 74
COc1ccc(S(=O)(=O)Cc2ccc(C(=O)NCc3ccc(F)cc3)o2)cc1	Measles CPE 31.7
COc1ccccc1NC(=O)C(=O)N/N=C/c1cccs1	none
Clc1ccc(-c2nnc3sc(Cc4cccs4)nn23)c(Cl)c1	Measles CPE 68
COc1cccc(C(=O)Nc2ccccc2N2CCCC2)c1	none
Cn1c(=O)cc(SCC(=O)NCCC2=CCCCC2)c2cc(Cl)ccc21	none
O=C(OCC(=O)N1CCN(C(=O)c2ccco2)CC1)C1=COCCO1	Measles CPE 22.8
CCCCOc1ccc(Cc2n[nH]c(=S)n2N)cc1	Measles CPE 39.5
S=C(Nc1ccccc1)Nc1nc2ccccc2n1CCOc1ccccc1	Measles CPE 26
CCn1ccc(C(=O)NC2=NCCS2)n1	none
C/C(=N\NC(=O)c1c(Br)c(C)nn1C)c1cccc(NC(=O)c2ccccc2F)c1	none
CCOC(=O)c1c(C)[nH]c(C(=O)C(C)OC(=O)c2cccc(OCc3c(C)noc3C)c2)c1C (configuration not stated)	Measles CPE 77
COc1ccc(-c2cc(=O)c3cc(O)ccc3o2)cc1	FLuc inh counter 54.1 (no result: Measles CPE)
C=CCn1c(C)cc(C(=O)COC(=O)c2ccc3c(c2)NC(=O)CS3)c1C	none
Cc1cc(=O)[nH]c(N=N/C(=N/Nc2ccc(O)cc2)c2ccccc2)n1	none
O=C(Cc1ccccc1)Nc1nc(-c2cccs2)cs1	Measles CPE 62
COc1cc(/C=N/O)ccc1OCc1ccc(C(=O)O)cc1	FLuc inh counter 87.6
CC(=O)Nc1ccc(NC(=O)CSc2ccc(-c3ccc4c(c3)OCO4)nn2)cc1	none
CC(C)N1C(=O)CCC1C(=O)NCc1ccco1 (configuration not stated)	none (no result: Measles CPE)
CCOC(=O)c1c(/N=C/N(C)C)sc(C(=O)OC)c1C	none
Cc1c(NC(=S)N/N=C\c2ccccc2O)c(=O)n(-c2ccccc2)n1C	Measles CPE 54.9
CCCn1c(-c2ccc[nH]c2=O)nc2cc(C)c(C)cc21	none (no result: Measles CPE)
